The sample as a whole holds a higher share of hits than the screen did.
GAA850 FXN act: FXN promoter activators, primary screen, cell-based, luciferase luminescence, HEK293 lucGAA850. HEK293 lucGAA850 FXN promoter luciferase reporter, 24 h; percent of 10 µM SAHA response. activation, % at 6 µM. 360,000 tested, 0.56% active. AID 540364, 2011;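 active means activation above the average of all compounds screened plus 3 SD, cutoff fixed separately per campaign, cut at about 7.5% in these data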;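 further: 0% = DMSO wells and 100% = 10 µM SAHA wells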
CHOP UPR activ: activators of apoptotic CHOP UPR arm, primary screen, cell-based, CHO-CHOP luciferase reporter, luminescence, uHTS. activation, % at 10 µM. 330,000 tested, 0.34% active. UPR activation; percent of tunicamycin response over DMSO baseline. AID 449763, 2010;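 active means at 10 µM dose, activation of 40% or more, normalized to positive control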;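 further: 100% = tunicamycin at 10 µg/mL and 0% = DMSO alone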
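measured by = luciferase luminescence | assay system = CHO-CHOP cells, stable luciferase reporter of PERK-eIF2a-CHOP signalling | amount = 500 reporter cells seeded per well | timing = 6 h compound exposure at 37 °C after overnight seeding | controls = positive tunicamycin 10 µg/mL, negative DMSO alone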
CHOP inhibitor: inhibitors of CHOP promoter induction, primary screen, cell-based, unfolded protein response, luciferase reporter; CHO-K1 CHOP-promoter luciferase, tunicamycin-induced, 15-18 h; inhibition, % at 10 µM; 220,000 tested, 3.8% active; AID 2732, 2010;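 active means compounds that reduced the stress-induced luciferase reporter signal by more than about 70% of percent inhibition, limit read from the data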;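 further: 0% = tunicamycin plus vehicle and 100% = wells without tunicamycin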
XBP1 UPR activ: activators of adaptive XBP1 UPR arm, primary screen, cell-based, CHO-XBP1 luciferase reporter, luminescence, uHTS | 330,000 tested, 0.33% active | IRE1-XBP1 UPR activation; percent of tunicamycin response, DMSO as zero | activation, % at 20 µM;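 active means versus positive control, 20 µM dose yields 30% or more activation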;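 further: 100% = tunicamycin at 10 µg/mL and 0% = DMSO only wells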
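assay system = CHO-XBP1 luciferase reporter cells | amount = 1000 cells/well | buffer or medium = F12 plus 10% FBS | compound dosing = single point, 20 µM final compound, 1% DMSO | incubation = 16-18 h cell attachment at 37 °C, then 6 h compound exposure | detection = Steady-Glo luminescence read | controls = tunicamycin 10 µg/mL and vehicle-only wells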
UPR XBP1 confirm: IRE1-XBP1 UPR arm activators, confirmation, cell-based, CHO-XBP1 luciferase reporter, luminescence, single concentration; AID 485299, 2010; 1,000 tested, 63% active; shares compounds with XBP1 UPR activ; activation, % at 20 µM;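 active means reporter signal at least 30% of the positive control's activation in two or more of four replicate wells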;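 further: plate controls were DMSO negative control for no effect and tunicamycin 10 µg/mL positive control for full effect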
Active calls of the source: *; . = no result shown.

SMILES	GAA850 FXN act	CHOP UPR activ	CHOP inhibitor	XBP1 UPR activ	UPR XBP1 confirm
Cc1csc(-c2cc(C(=O)NCc3ccc(F)cc3)n[nH]2)c1	-0.1	.	.	.	.
CC1=CC(=O)C(C(C)C)=C/C1=N\OC(=O)c1cccc2nc(C)oc12	1.1	24.1	-341.3	-4.3	.
NC(=O)CCC(C(=O)O)N1C(=O)C2C3CCC(C3)C2C1=O (configuration not stated)	-0.8	.	.	.	.
O=C(Nc1ccc([N+](=O)[O-])cc1)c1nc[nH]c1C(=O)NC1CCCCC1	-0.3	24.2	56.9	165.5*	171.5*
COc1cccc(C(O)c2ncc(-c3ccc(Cl)cc3)[nH]2)c1 (configuration not stated)	-0.1	.	.	.	.
CC(=O)Nc1ccc(/C=N/N2C(C)CCCC2C)cc1 (configuration not stated)	-0.1	0.0	-8.0	-1.6	.
CC1(C)Cc2c(c(N3CCOCC3)nc3sc4c(NCc5ccccc5)nnnc4c23)CS1	0.3	7.5	44.5	137.1*	14.1
CC(C)c1cccc(-c2ccc3c(c2)S(=O)(=O)c2cccc(C(=O)NC4CCCC4)c2C3=O)c1	-1.2	13.4	.	33.1*	26.1
Cc1nc(-c2c(C(F)(F)F)noc2-c2ccc(O)cc2O)cs1	-0.8	-0.8	53.9	-2.4	.
O=C(NC1CCCCC1)c1cccc2c1C(=O)c1ccc(-c3ccc(OC(F)(F)F)cc3)cc1S2(=O)=O	1.5	27.9	.	74.9*	66.7*
COc1ccc(C(O)c2nc(-c3ccncc3)cs2)cc1 (configuration not stated)	0.0	.	.	.	.
CCCCN(CC)S(=O)(=O)c1ccc(C(=O)N=c2sc3cc(NC(C)=O)ccc3n2C)cc1	3.2	23.4	47.3	137.0*	106.3*
Cc1ccnc(N2C(=O)c3ccccc3C2=O)c1	2.0	-0.7	.	-0.8	.
CC1(C(=O)NS(=O)(=O)c2ccc(Cl)cc2)CCN1C(=O)c1cccc(F)c1 (configuration not stated)	-0.1	.	.	.	.
Cc1ccc(O)c(NC(=O)c2cc(-c3ccc(F)cc3)on2)c1	3.6	6.1	-11.2	1.8	.
CC1=Nc2ccccc2/C1=C\c1sc(Nc2ccc(C)cc2)nc1O	-1.1	3.6	-33.3	33.4*	40.2*
CC1(C(=O)NS(=O)(=O)Cc2ccccc2)CCN1C(=O)Cc1cc(F)ccc1F (configuration not stated)	-1.1	.	.	.	.
COc1ccccc1CNc1nc(Nc2ccccc2-n2cccn2)c2sccc2n1	-1.1	.	.	.	.
CC(C)(C)c1csc(NC(=O)c2ccc(Cl)s2)n1	3.4	6.9	73.0*	30.2*	32.6*
CCc1nc2c(OCc3cc(Cl)cc(Cl)c3)cccn2c1N(C)C(=O)c1cccc(OC)c1	-3.5	.	.	.	.
COc1ccccc1-c1cc(-c2ccccc2)nc(SC(C(N)=O)c2ccccc2)c1C#N (configuration not stated)	-6.0	13.0	75.9*	70.3*	46.2*
CC(Nc1cc(N2CCCC2)ccc1[N+](=O)[O-])c1ccccc1 (configuration not stated)	2.4	1.8	9.7	0.2	.
COc1cc([N+](=O)[O-])ccc1NC(=S)NNC(=O)c1ccc2c(c1)OCO2	-0.9	-1.0	.	30.1*	0.1
Cn1c(=O)oc2cc(S(=O)(=O)N3CCC(C(=O)NCc4ccccc4)CC3)ccc21	2.0	0.1	.	-2.5	.
O=C(NCc1ccccc1)c1cc(C2CCCN(C(=O)c3ccccc3)C2)on1 (configuration not stated)	2.1	.	.	.	.
SMILES	GAA850 FXN act	CHOP UPR activ	CHOP inhibitor	XBP1 UPR activ	UPR XBP1 confirm
COc1ccc(/C=N/Nc2ccc(C(=O)O)cc2)c(OC)c1OC	5.2	5.0	.	-0.7	.
O=C(NCC1CCCO1)c1cccc(S(=O)(=O)Nc2ccccc2Cl)c1 (configuration not stated)	0.9	.	.	.	.
Cn1c2ccccc2c(=O)c2cc(C#CC3(O)CCCCC3)ccc21	-4.8	-5.6	.	-7.7	.
CC(=O)Nc1cccc(-c2cc(NC(C)=O)c3ncc(-c4ccc(C(C)=O)cc4)n3c2)c1	-1.3	.	.	.	.
COc1ccc(OC)c(-c2nnc3n2N=C(c2ccc(OC)c(OCC4CC4)c2)CS3)c1	-1.6	1.4	.	32.1*	34.7*
CN(C)CCCNC(=O)c1ccc(-c2nc(-c3ccc(Cl)cc3)cs2)cc1	5.7	8.8	-64.9	82.3*	159.3*
O=C(CSc1nc(C2CC2)nc2ccccc12)N1CCCCC1	0.0	1.7	.	-2.5	.
NCCc1c(-c2ccccc2)n(-c2ccccc2)c2ccccc12	-0.5	4.2	-9.2	37.5*	83.8*
CCCCn1nc(C(=O)N(C)Cc2nc3ccccc3c(=O)[nH]2)c2ccccc2c1=O	-0.2	.	.	.	.
O=C(CC1C[C@H](C(=O)N2CCCCC2)[C@@]2(CCc3ccccc3)c3[nH]c4ccccc4c3CCN2C1=O)NCCC1=CCCCC1 (some centres not stated)	-0.1	39.9	.	125.7*	92.6*
Cc1c(CCOC(=O)CC23CC4CC(CC(C4)C2)C3)sc[n+]1CC(=O)c1ccc(Br)cc1	3.8	3.3	-24.9	34.4*	0.6
CCOC(=O)C1=C(O)/C(=C/c2cn(CC(=O)NCC3CCCO3)c3ccccc23)SC1=Nc1ccc(C)cc1 (configuration not stated)	2.5	23.0	.	65.9*	30.9*
CC1(C)CC(=O)C(C=Nc2ccc(C(=O)c3ccccc3)cc2N=CC2=C(O)CC(C)(C)CC2=O)=C(O)C1	4.0	19.8	52.8	179.9*	267.9*
COc1ccc(NC(=O)C2(C)CCN2C(=O)CC2CCCC2)cc1OC (configuration not stated)	2.5	.	.	.	.
Cc1ccc(SC(=O)COc2ccccc2C)cc1	-0.3	3.8	74.9*	49.3*	16.6
CCCCN(CC)S(=O)(=O)c1ccc(C(=O)N(CCCN(C)C)c2nc3cc(C)cc(C)c3s2)cc1	-0.4	3.9	86.9*	45.3*	36.3*
Cc1cc(/C=C(\C#N)C(=O)NC2CCCCCC2)c(C)[nH]1	3.4	.	4.9	.	.
CN(C)C(=O)CCc1ccc2c3c([nH]c2c1)[C@]1(CCc2ccccc2)[C@@H](C(=O)N2CCCCC2)C[C@H](CC(=O)NCc2ccco2)C(=O)N1CC3	-2.5	39.9	.	33.4*	1.7
CCc1ccc(OCC(=O)NC(=S)Nc2ccc(C(=O)O)cc2)cc1	1.4	-0.2	-4.8	-2.6	.
O=S(=O)(c1ccc2nc(-c3ccccc3)[nH]c2c1)N1CCN(c2ccc(Cl)cc2)CC1	-4.9	20.3	105.2*	90.1*	115.1*
Cc1cc(NC(=O)c2ccc3sc([C@@H]4O[C@H](CO)[C@H](O)[C@H](O)[C@H]4O)nc3c2)n(C)n1	0.2	.	.	.	.

High-throughput results as filed in PubChem BioAssay.
